Results from ChEMBL document CHEMBL4049426, “Identification of the Clinical Candidate (R)-(1-(4-Fluorophenyl)-6-((1-methyl-1H-pyrazol-4-yl)sulfonyl)-4,4a,5,6,7,8-hexahydro-1H-pyrazolo[3,4-g]isoquinolin-4a-yl)(4-(trifluoromethyl)pyridin-2-yl)methanone (CORT125134): A Selective Glucocorticoid Receptor (GR) Antagonist” (J Med Chem, 2017).
Calls of active or inactive are those of the source. No cut-off for these calls is given here.

Columns and labels:
Macaca mulatta = organism: Macaca mulatta; assay: (§1) Antagonist activity at monkey glucocorticoid receptor in primary hepatocytes assessed as dexamethasone-induced tyrosine amino transferase activity preincubated for 30 mins followed by dexamethasone addition measured after 20 hrs; format: cell-based
[1] = as §1; format: cell-based, Macaca mulatta
Glucocorticoid receptor [2] = biological target: T1, Glucocorticoid receptor (Homo sapiens, UniProt P04150); assay: Antagonist activity at glucocorticoid receptor in human HepG2 cells assessed as inhibition of dexamethasone-induced tyrosine amino transferase activity preincubated for 30 mins followed by dexamethasone addition measured after 20 hrs; format: cell-based
T1 sequence (P04150 whole entry): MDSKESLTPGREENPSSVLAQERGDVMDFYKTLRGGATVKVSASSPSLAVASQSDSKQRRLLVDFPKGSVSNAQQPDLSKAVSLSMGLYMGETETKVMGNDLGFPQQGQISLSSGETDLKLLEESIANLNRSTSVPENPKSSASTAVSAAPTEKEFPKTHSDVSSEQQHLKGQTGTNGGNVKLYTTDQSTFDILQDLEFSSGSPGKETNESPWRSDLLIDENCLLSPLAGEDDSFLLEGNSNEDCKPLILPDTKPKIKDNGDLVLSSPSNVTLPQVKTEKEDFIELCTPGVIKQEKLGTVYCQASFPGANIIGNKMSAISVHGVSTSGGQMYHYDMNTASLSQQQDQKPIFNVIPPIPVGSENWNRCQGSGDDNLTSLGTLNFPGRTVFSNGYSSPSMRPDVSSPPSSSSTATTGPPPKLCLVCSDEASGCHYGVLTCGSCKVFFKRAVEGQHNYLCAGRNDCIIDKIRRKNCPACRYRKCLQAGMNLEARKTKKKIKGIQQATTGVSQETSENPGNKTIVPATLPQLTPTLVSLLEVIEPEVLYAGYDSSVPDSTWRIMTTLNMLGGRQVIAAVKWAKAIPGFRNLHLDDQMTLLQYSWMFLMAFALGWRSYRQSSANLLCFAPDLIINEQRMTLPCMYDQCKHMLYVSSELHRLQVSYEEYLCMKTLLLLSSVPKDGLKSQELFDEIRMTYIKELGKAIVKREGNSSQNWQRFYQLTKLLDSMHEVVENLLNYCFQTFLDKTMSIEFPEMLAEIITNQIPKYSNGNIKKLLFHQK

Cytochrome P450 2B6 = biological target: T2, Cytochrome P450 2B6 (Homo sapiens, UniProt P20813); assay: Inhibition of CYP2B6 (unknown origin); format: ADME
T2 sequence (P20813 whole entry): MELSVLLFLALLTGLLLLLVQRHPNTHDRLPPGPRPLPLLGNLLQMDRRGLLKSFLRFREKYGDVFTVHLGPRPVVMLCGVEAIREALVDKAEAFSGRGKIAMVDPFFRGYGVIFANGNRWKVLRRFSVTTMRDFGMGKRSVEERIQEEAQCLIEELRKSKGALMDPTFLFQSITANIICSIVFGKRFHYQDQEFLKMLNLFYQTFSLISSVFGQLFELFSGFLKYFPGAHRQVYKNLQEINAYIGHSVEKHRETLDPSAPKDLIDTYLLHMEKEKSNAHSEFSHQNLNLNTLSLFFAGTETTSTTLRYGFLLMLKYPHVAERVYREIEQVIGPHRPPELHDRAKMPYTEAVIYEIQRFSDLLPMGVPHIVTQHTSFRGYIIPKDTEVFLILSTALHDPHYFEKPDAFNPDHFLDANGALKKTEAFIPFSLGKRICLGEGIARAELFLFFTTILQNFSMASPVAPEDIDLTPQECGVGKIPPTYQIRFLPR

Rattus norvegicus [3] = assay: (§2) In vivo antagonist activity at glucocorticoid receptor in Sprague-Dawley rat assessed as reduction in cortisone-induced plasma glucose levels at 30 mg/kg, po bid via gavage for 6 days pretreated for 12 hrs followed by cortisone 21-acetate treatment measured 24 hrs after last cortisone 21-acetate treatment; format: functional, organism-based
How it was run: (§3)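 Male Sprague Dawley rats (200-250g), 3-day vehicle baseline, groups of eight. Compound as suspension in DMSO:Tween 80:0.5% HPMC 10:0.1:89.9, oral gavage twice daily for 6 days; cortisone 21-acetate 30mg/kg s.c. daily in 1% methylcellulose. Tail-vein blood 24 h after last cortisone (12 h after last compound); glucose by clinical reagent, insulin by ultrasensitive rat ELISA.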

Rattus norvegicus [4] = assay: as §2, with “7.5” for “30”; format: functional, organism-based
How it was run: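 Male Sprague Dawley rats (200-250 g) got vehicle daily for a 3-day baseline, then groups of eight were dosed. Test agent was suspended in DMSO:Tween 80:0.5% HPMC (10:0.1:89.9) and given by oral gavage twice daily for 6 days. Cortisone 21-acetate was given at 30 mg/kg s.c. once daily in 1% methylcellulose. Tail-vein blood was taken 24 h after the last cortisone dose (12 h after the last test dose). Glucose was read with a clinical reagent and insulin by rat ELISA.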

Rattus norvegicus [5] = assay: as §2, with “rat cortisone model of exogenous Cushing's syndrome” for “rat”, “inhibition of” for “reduction in cortisone-induced”, “insulin” for “glucose”; format: functional, organism-based; how it was run: as §3
Cytochrome P450 2C9 = Cytochrome P450 2C9 (Homo sapiens, UniProt P11712); assay: Inhibition of CYP2C9 (unknown origin); format: ADME
Cytochrome P450 2C9, sequence (P11712 whole entry): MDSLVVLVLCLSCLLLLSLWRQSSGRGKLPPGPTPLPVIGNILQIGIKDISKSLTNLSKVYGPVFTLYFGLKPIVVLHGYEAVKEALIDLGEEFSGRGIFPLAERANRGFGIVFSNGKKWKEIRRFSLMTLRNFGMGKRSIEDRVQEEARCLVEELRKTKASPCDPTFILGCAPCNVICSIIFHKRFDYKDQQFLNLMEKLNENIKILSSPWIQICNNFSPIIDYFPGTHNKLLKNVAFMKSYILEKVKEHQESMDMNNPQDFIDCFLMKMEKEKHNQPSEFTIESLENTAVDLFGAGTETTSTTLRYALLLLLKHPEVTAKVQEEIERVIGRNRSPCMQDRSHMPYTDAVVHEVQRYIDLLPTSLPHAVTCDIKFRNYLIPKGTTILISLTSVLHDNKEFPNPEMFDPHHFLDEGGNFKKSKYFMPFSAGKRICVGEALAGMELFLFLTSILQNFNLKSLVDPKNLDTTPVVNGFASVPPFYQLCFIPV

Cytochrome P450 2D6 = Cytochrome P450 2D6 (Homo sapiens, UniProt P10635); assay: Inhibition of CYP2D6 (unknown origin); format: ADME
Cytochrome P450 2D6, sequence (P10635 whole entry): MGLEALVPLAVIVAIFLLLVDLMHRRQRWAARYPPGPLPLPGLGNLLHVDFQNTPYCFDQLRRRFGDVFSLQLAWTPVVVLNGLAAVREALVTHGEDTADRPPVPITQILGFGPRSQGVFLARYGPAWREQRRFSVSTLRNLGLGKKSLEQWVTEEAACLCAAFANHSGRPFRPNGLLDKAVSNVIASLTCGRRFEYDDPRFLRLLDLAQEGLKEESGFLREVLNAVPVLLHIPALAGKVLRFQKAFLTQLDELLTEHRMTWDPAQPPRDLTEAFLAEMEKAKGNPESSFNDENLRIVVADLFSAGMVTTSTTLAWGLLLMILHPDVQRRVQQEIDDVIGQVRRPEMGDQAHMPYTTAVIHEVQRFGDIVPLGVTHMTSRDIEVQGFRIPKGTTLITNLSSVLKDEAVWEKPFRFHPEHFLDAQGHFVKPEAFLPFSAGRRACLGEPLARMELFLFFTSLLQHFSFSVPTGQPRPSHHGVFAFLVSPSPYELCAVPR

Glucocorticoid receptor [6] = biological target: T3, Glucocorticoid receptor (Canis lupus familiaris, UniProt A0A8C0QLS2); assay: (§4) Antagonist activity at dog glucocorticoid receptor in primary hepatocytes assessed as dexamethasone-induced tyrosine amino transferase activity preincubated for 30 mins followed by dexamethasone addition measured after 20 hrs; format: cell-based
T3 sequence (A0A8C0QLS2 whole entry): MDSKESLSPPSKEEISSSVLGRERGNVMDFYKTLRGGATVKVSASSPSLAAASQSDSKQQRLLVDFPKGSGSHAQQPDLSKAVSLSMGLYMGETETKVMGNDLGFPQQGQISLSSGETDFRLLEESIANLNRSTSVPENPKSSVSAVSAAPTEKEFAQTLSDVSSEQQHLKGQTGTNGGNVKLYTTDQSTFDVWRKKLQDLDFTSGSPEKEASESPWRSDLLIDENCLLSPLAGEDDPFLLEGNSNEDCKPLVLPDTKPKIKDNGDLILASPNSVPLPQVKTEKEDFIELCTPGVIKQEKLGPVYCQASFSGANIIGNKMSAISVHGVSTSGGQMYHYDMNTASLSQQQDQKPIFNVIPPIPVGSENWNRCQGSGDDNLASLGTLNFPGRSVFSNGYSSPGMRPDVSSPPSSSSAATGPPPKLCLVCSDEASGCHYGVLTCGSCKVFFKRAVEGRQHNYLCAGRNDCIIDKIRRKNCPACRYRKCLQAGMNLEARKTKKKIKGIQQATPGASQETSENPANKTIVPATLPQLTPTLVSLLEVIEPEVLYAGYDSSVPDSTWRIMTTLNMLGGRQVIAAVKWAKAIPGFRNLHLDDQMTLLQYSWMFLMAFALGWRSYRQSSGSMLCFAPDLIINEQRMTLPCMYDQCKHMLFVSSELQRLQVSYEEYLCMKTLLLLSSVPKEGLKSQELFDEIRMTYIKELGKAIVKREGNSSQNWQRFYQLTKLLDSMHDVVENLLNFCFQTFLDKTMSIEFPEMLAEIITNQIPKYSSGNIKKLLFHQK

[7] = biological target: T4, Glucocorticoid receptor (Canis lupus familiaris) (UniProt A0A8C0QLS2); assay: as §4; format: cell-based
T4 sequence (whole entry): T3 sequence (A0A8C0QLS2 whole entry)

[8] = Protein binding in human plasma; format: ADME, cell-free; conditions: read-out: PPB (converted)

Cn1cc(S(=O)(=O)N2CCC3=Cc4c(cnn4-c4ccc(F)cc4)C[C@]3(C(=O)c3cc(C(F)(F)F)ccn3)C2)cn1 [RELACORILANT]
Imax (Macaca mulatta): 99%
Ki [1]: 0.21 µM
Ki (Glucocorticoid receptor [2]): 0.0072 µM
IC50 (Cytochrome P450 2B6): > 10 µM
inhibition (Rattus norvegicus [3]): Active
inhibition (Rattus norvegicus [4]): Active
inhibition (Rattus norvegicus [5]): Active
IC50 (Cytochrome P450 2C9): 2 µM
IC50 (Cytochrome P450 2D6): 9 µM
Ki (Glucocorticoid receptor [6]): > 10 µM
Imax [7]: 31%
fraction unbound [8]: 0.005
